Assay results as given in ChEMBL document CHEMBL2176995, “An oral sphingosine 1-phosphate receptor 1 (S1P(1)) antagonist prodrug with efficacy in vivo: discovery, synthesis, and evaluation” (J Med Chem, 2012).
The source made the active and inactive calls. The rule behind the calls is not given here.

How the values were obtained:
Rattus norvegicus [1] = experiment: Reduction in peripheral blood lymphocytes in Lewis rat assessed as remaining circulating lymphocytes level at 30 mg/kg, po, qd for 5 days by automated hematology analyzer; assay type: functional
Procedure, shortened: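 Male Lewis rats were dosed daily at 30 mg/kg po for 5 days. Blood lymphocytes were counted on an automated hematology analyzer once a day, before the next dose, and expressed relative to the pretreatment baseline.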

Rattus norvegicus [2] = experiment: Reduction in peripheral blood lymphocytes in stringent Dark Agouti to Lewis rat heterotopic vascular heart allotransplantation model at 30 mg/kg, po bid coadministered with 0.3 mg/kg, qd everolimus measured post 50 days post transplant relative to untreated control; assay type: functional; design: scale not given: the % may be the effect or the level left
Procedure, shortened: (§1)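 DA donor hearts were grafted into Lewis recipients. Treatment started 3 days before transplantation: prodrug 30 mg/kg po b.i.d. (PEG200/water, pH 5) alone or with sotrastaurin 10 mg/kg po b.i.d. or everolimus 0.3 mg/kg po q.d. Grafts were followed to rejection or up to 50 days. Allografts were formalin-fixed, cut at 3 μm, stained with H&E and trichrome, and scored for rejection. Lymphocytes were counted weekly before dosing, and body weight was monitored.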

Rattus norvegicus [3] = experiment: Reduction in peripheral blood lymphocytes in stringent Dark Agouti to Lewis rat heterotopic vascular heart allotransplantation model at 30 mg/kg, po bid coadministered with 10 mg/kg, bid sotrastaurin measured post 50 days post transplant relative to untreated control; assay type: functional; design: scale not given: the % may be the effect or the level left; procedure, shortened: as §1
Rattus norvegicus [4] = experiment: Toxicity in stringent Dark Agouti to Lewis rat heterotopic vascular heart allotransplantation model assessed as incidence of histopathological changes at 30 mg/kg, po bid coadministered with 0.3 mg/kg, qd everolimus by hematoxylin and eosin staining; assay type: organism-based; conditions: in vivo; procedure, shortened: as §1
Rattus norvegicus [5] = experiment: Toxicity in stringent Dark Agouti to Lewis rat heterotopic vascular heart allotransplantation model assessed as change in body weight at 30 mg/kg, po bid coadministered with 0.3 mg/kg, qd everolimus; assay type: organism-based; conditions: in vivo; procedure, shortened: as §1
Rattus norvegicus [6] = experiment: Toxicity in stringent Dark Agouti to Lewis rat heterotopic vascular heart allotransplantation model assessed as compound tolerance at 30 mg/kg, po bid coadministered with 0.3 mg/kg, qd everolimus; assay type: organism-based; conditions: in vivo; procedure, shortened: as §1
Rattus norvegicus [7] = experiment: Toxicity in stringent Dark Agouti to Lewis rat heterotopic vascular heart allotransplantation model assessed as change in body weight at 30 mg/kg, po bid coadministered with 10 mg/kg, bid sotrastaurin; assay type: organism-based; conditions: in vivo; procedure, shortened: as §1
Rattus norvegicus [8] = experiment: Toxicity in stringent Dark Agouti to Lewis rat heterotopic vascular heart allotransplantation model assessed as compound tolerance at 30 mg/kg, po bid coadministered with 10 mg/kg, bid sotrastaurin; assay type: organism-based; conditions: in vivo; procedure, shortened: as §1
Rattus norvegicus [9] = experiment: Toxicity in stringent Dark Agouti to Lewis rat heterotopic vascular heart allotransplantation model assessed as change in body weight at 30 mg/kg, po bid; assay type: organism-based; design: dose 30 mg/kg, route oral; conditions: in vivo; procedure, shortened: as §1
Rattus norvegicus [10] = experiment: Toxicity in stringent Dark Agouti to Lewis rat heterotopic vascular heart allotransplantation model assessed as compound tolerance at 30 mg/kg, po bid; assay type: organism-based; design: dose 30 mg/kg, route oral; conditions: in vivo; procedure, shortened: as §1
Rattus norvegicus [11] = experiment: Increase in allograft survival in stringent Dark Agouti to Lewis rat heterotopic vascular heart allotransplantation model assessed as improvement in histological changes at 30 mg/kg, po bid coadministered with 10 mg/kg, bid sotrastaurin by hematoxylin and eosin staining; assay type: functional, organism-based; procedure, shortened: as §1
Rattus norvegicus [12] = experiment: Increase in allograft survival in stringent Dark Agouti to Lewis rat heterotopic vascular heart allotransplantation model assessed as allograft mean survival time at 30 mg/kg, po bid coadministered with 10 mg/kg, bid sotrastaurin (reference value: 6 days); assay type: functional
Procedure, shortened: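 This was a DA-to-Lewis heart allograft model with co-treatment from 3 days before transplantation. The prodrug was given po b.i.d. in PEG200/water at pH 5, plus the PKC inhibitor po b.i.d. in D-glucose/PEG400/water/HCl. Lymphocytes were counted weekly before dosing, and blood levels of both drugs were determined. Survival was followed up to 50 days, as median days, with H&E and trichrome histology.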

Rattus norvegicus [13] = experiment: Increase in allograft survival in stringent Dark Agouti to Lewis rat heterotopic vascular heart allotransplantation model assessed as allograft mean survival time at 30 mg/kg, po bid (reference value: 6 days); assay type: functional
Rattus norvegicus [14] = experiment: Induction of capillary leakage in Lewis rat Evans blue dye lung leakage model assessed as thorax fluid level at 30 mg/kg, po bid measured after 96 hrs relative to untreated control; assay type: organism-based; design: dose 30 mg/kg, route oral; conditions: in vivo
Procedure, shortened: (§2)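 Male Lewis rats were gavaged twice daily with vehicle or 30 mg/kg in 30% PEG200/buffer. Evans blue dye (20 mg/2 mL NaCl/kg iv) was given under anesthesia at 5, 23 or 95 h. One hour later the rats were bled, lungs were perfused with saline, dried at 60 °C for 24 h, weighed, and dye was extracted in formamide (24 h, 37 °C). Thoracic fluid volume was also recorded.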

Rattus norvegicus [15] = experiment: Induction of capillary leakage in Lewis rat Evans blue dye lung leakage model assessed as thorax fluid level at 30 mg/kg, po bid measured after 24 hrs relative to untreated control; assay type: organism-based; design: dose 30 mg/kg, route oral; conditions: in vivo; procedure, shortened: as §2
Rattus norvegicus [16] = experiment: Induction of capillary leakage in Lewis rat Evans blue dye lung leakage model at 30 mg/kg, po bid measured 24 hrs after 6 hrs relative to untreated control; assay type: organism-based; design: dose 30 mg/kg, route oral; conditions: in vivo; procedure, shortened: as §2
Rattus norvegicus [17] = experiment: Induction of capillary leakage in Lewis rat Evans blue dye lung leakage model at 30 mg/kg, po bid measured 6 hrs after 6 hrs relative to untreated control; assay type: organism-based; design: dose 30 mg/kg, route oral; conditions: in vivo; procedure, shortened: as §2
[18] = Stability in pH 10 buffer assessed as compound remaining measured after 17 hrs by UPLC; assay type: physicochemical; conditions: pH 10, 17 h
Procedure, shortened: (§3)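 The ester was incubated in buffer at pH 7.4 or pH 10. Remaining ester and the hydrolysed carboxylic acid were followed over time by UPLC, at time points out to 82 h.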

[19] = Stability in pH 7.4 buffer assessed as compound hydrolysis measured after 82 hrs by UPLC; assay type: physicochemical; conditions: pH 7.4, 82 h; procedure, shortened: as §3
[20] = Stability in pH 7.4 buffer assessed as compound hydrolysis measured after 18 hrs by UPLC; assay type: physicochemical; conditions: read-out: Drug degradation; procedure, shortened: as §3
[21] = Stability in pH 7.4 buffer assessed as compound hydrolysis measured after 2 hrs by UPLC; assay type: physicochemical; conditions: read-out: Drug degradation; procedure, shortened: as §3
Rattus norvegicus [22] = experiment: Reduction in peripheral blood lymphocytes in Lewis rat assessed as remaining circulating lymphocytes level at 30 mg/kg, po administered as single dose measured 24 hrs post dose by automated hematology analyzer; assay type: functional
Procedure, shortened: (§4)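 Male Lewis rats receive a single oral dose of compound or vehicle, freshly made in 30% PEG200/buffer. Blood (<200 μL) is drawn by sublingual puncture under isoflurane 5% v/v at baseline and later time points. Lymphocytes are counted on an automated hematology analyzer, and each animal's change is expressed as percent of its own pre-treatment baseline.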

Rattus norvegicus [23] = experiment: Reduction in peripheral blood lymphocytes in Lewis rat assessed as remaining circulating lymphocytes level at 30 mg/kg, po administered as single dose measured 14 hrs post dose by automated hematology analyzer; assay type: functional; procedure, shortened: as §4
[24] = Cmax in Lewis rat blood at 30 mg/kg, po administered as single dose measured 8 hrs post dose
[25] = Drug level in Lewis rat blood at 30 mg/kg, po administered as single dose measured 24 hrs post dose; conditions: read-out: Drug uptake
[26] = Drug level in Lewis rat blood at 30 mg/kg, po administered as single dose measured 0.25 hrs post dose; conditions: read-out: Drug uptake
Blood = experiment: Cmax in Lewis rat blood assessed as level of (S)-2-{[3'-(4-Chloro-2,5-dimethylphenylsulfonylamino)-3,5-dimethylbiphenyl-4-carbonyl]methylamino}-4-dimethylaminobutyric Acid Hydrochloride at 30 mg/kg, po administered as single dose measured 8 hrs post dose; conditions: in vivo

COC(=O)[C@H](CCN(C)C)N(C)C(=O)c1c(C)cc(-c2cccc(NS(=O)(=O)c3cc(C)c(Cl)cc3C)c2)cc1C
Activity (Rattus norvegicus [1]): 20%
Activity (Rattus norvegicus [2]): 9%
Activity (Rattus norvegicus [3]): 12%
Activity (Rattus norvegicus [4]): Non-toxic
Activity (Rattus norvegicus [5]): Non-toxic
Activity (Rattus norvegicus [6]): Non-toxic
Activity (Rattus norvegicus [7]): Non-toxic
Activity (Rattus norvegicus [8]): Non-toxic
Activity (Rattus norvegicus [9]): Non-toxic
Activity (Rattus norvegicus [10]): Non-toxic
Activity (Rattus norvegicus [11]): Active
MST (Rattus norvegicus [12]): >50 days
MST (Rattus norvegicus [13]): 8 days
Activity (Rattus norvegicus [14]): Non-toxic
Activity (Rattus norvegicus [15]): 2 mL
fold change (FC) (Rattus norvegicus [16]): 2.4
fold change (FC) (Rattus norvegicus [17]): 3
Stability [18]: Unstable
Stability [19]: Unstable
degraded at 18 h [20]: 48%
degraded at 2 h [21]: 9%
Activity (Rattus norvegicus [22]): 22%
Activity (Rattus norvegicus [23]): 21%
Cmax [24]: 364 ng/mL
concentration at 24 h [25]: 50 ng/mL
concentration at 0.25 h [26]: 146 ng/mL
Cmax (Blood): 29 ng/mL
